Compound activity deposited in PubChem by several laboratories.
A selection: hits, their analogues and other compounds. The true share with any hit is near 4.3%.
SR-BI DiI-HDL act – activators of SR-BI mediated HDL lipid uptake | CHO ldlA[mSR-BI] cells, DiI-HDL uptake fluorescence, 3 h; 100 = double the neutral-control signal | 0.096% of 320,000 active | AID 504775 | activation, % at 12.5 µM;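 active = mean replicate activation of at least 60% and every replicate at or above 60%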;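 also: 0% = median plate neutral-control signal and 100% = twice that signal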
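Material: SR-BI-overexpressing, LDLR-lacking CHO cells | Dosing: Single compound concentration, delivered by pin transfer | Probe or stimulus: Labelled HDL, 10 µg/mL | Signal: Bottom-read cell fluorescence after medium removal, ex 550/em 595 nm | Schedule: 3 h, 37 °C | Evaluation: HDL uptake via cellular fluorescence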
AHR activator – activators of human aryl hydrocarbon receptor. 2.5% of 320,000 active. P35869. activation, % at 5 µM. AHR-responsive luciferase reporter cells, luminescence; in the data active = activation above about 47%;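 also: 0% = vehicle wells and 100% = reference agonist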
Yeast superoxide – lowers age-related superoxide in aged yeast cells; S. cerevisiae aged cells, superoxide DHE fluorescence; stronger effect = lower value; superoxide response (% of plate mean), % at 10 µM; 0.18% of 330,000 active;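 active = superoxide response under a set limit, about three screen SD below normal, cut at about 65% in these data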;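 also: yeast aged for seven days with compound at 30 °C before DHE staining; 100% = average MFI of all compound-treated wells on the plate with controls excluded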
Lipid droplet – hepatic lipid droplet formation modulation; AML12 mouse hepatocytes, oleate lipid droplets, BODIPY imaging; 0.4% of 240,000 active; inhibition, % at 6.5 µM;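 active = lipid droplet intensity inhibited by at least 50%, with more than 500 cells counted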
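Test system: AML12 mouse liver cells; schedule: overnight exposure; technique: high-content imaging of BODIPY-stained droplets and DAPI nuclei; read-out: % inhibition of corrected integrated BODIPY droplet signal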
SMARCA2 act – activators of SMARCA2 function | AID 652017 | activation, % at 9.1 µM | 1% of 370,000 active | MG213 cells, MMTV-luciferase reporter, dexamethasone, overnight; in the data active = activation above about 7.8%;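 also: 0% = vehicle wells and 100% = reference activator wells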
SR-BI DiI inh – blocks mouse SR-BI lipid uptake from DiI-HDL; inhibition, % at 12.5 µM; ldlA[mSR-BI] CHO cells, DiI-HDL uptake fluorescence, 3 h; 0.96% of 320,000 active;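 active = mean replicate inhibition of at least 70% and a set share of replicates each scoring 70 or more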;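 also: 0% = median of neutral control wells and 100% = median of positive control wells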
Active calls of the source: *; . = no result shown.

SMILES | SR-BI DiI-HDL act | AHR activator | Yeast superoxide | Lipid droplet | SMARCA2 act | SR-BI DiI inh
COC(=O)C1CN(Cc2ccc(F)cc2)CCS(=O)(=O)N1Cc1cn(Cc2ccccc2)nn1 (configuration not stated) | . | . | . | . | -3 | .
O=C(C[n+]1cccc(NC(=O)c2ccccc2)c1)c1cccc([N+](=O)[O-])c1 | 20 | 4 | 110 | 10 | -3 | -20
Cc1c(CCOC(=O)C23CC4CC(CC(C4)C2)C3)sc[n+]1Cc1ccccc1 | 25 | 69* | 92 | 10 | -3 | -25
COc1ccc(CN2CN3Cc4ccc(C)cc4C3CS2(=O)=O)cc1 (configuration not stated) | . | . | . | . | -4 | .
Cn1c(NC(=O)c2cc(-c3ccc4c(c3)OCO4)nc3ccccc23)cc(=O)n(C)c1=O | -25 | 16 | 104 | . | 5 | 25
Nc1ccc(C(=O)Nc2ccccc2C(=O)O)cc1 | 85* | 12 | 103 | . | 1 | -85
O=c1c2c([nH]n1-c1ccccc1)CCCC2 | -4 | 12 | 105 | 2 | 1 | 4
O=S(=O)(Nc1ccccc1)c1ccc(-c2csnn2)cc1 | 0 | 1 | 108 | -4 | -7 | 0
O=C(Cn1nnc(-c2ccncc2)n1)Nc1ccc(Cl)cc1 | . | . | . | . | -6 | .
Cc1ccc(S(=O)(=O)N2CCC(C(=O)NNC(=O)c3ccccc3O)CC2)cc1 | -81 | 1 | 73 | . | -2 | 81*
COC(=O)c1cc2c(c3c4ccccc4n(S(=O)(=O)c4ccc(OC)cc4)c13)C(=O)N(Cc1ccco1)C2 | . | . | . | . | 1 | .
C=CCN1CC(=O)N2C(c3ccccc3)c3[nH]c4ccccc4c3C[C@H]2C1=O (some centres not stated) | -78 | . | 110 | 2 | -3 | 78*
C#Cc1cccc(NC(=O)c2ccc3c(c2)C(=O)N(Cc2cccnc2)C3=O)c1 | -43 | 57* | 99 | -16 | -3 | 43
Cc1ccc(Cl)cc1NC(=O)OCCN(C)C(=O)Nc1cc(Cl)ccc1C | . | . | . | . | -6 | .
c1cnc2c(OCc3cn4cccnc4n3)cccc2c1 | 1 | 71* | 94 | 1 | 5 | -1
COc1cccc(/C=N/Nc2nc(Nc3ccccc3)nc(-n3nc(C)cc3C)n2)c1O | -64 | 60* | 107 | 33 | -1 | 64
Cc1ccccc1/C=N/N1CCN(c2ccccc2)CC1 | 5 | 73* | 98 | 9 | 3 | -5
COc1ccc(NC(=O)N(C)C[C@H]2OCc3cnnn3CCCC(=O)N([C@H](C)CO)C[C@@H]2C)c(OC)c1 | . | . | . | . | -5 | .
COc1cc2c(cc1NC(=S)Nc1cccc(C)c1)oc1ccccc12 | -50 | 84* | 105 | -24 | -2 | 50
O=c1cc(-c2ccccc2)nc2nc(-c3ccccc3)[nH]n12 | -4 | 74* | 117 | -6 | 2 | 4
CCC1CCCCN1C(=O)COc1ccc2c(c1)OCO2 (configuration not stated) | 7 | 48* | 102 | -8 | 3 | -7
O=C(NCCc1ccccn1)c1ccc2c(c1)ncn2C1CCCCC1 | . | . | . | . | 0 | .
Cc1ccc(NP(=O)(c2ccc(N(C)C)cc2NC(=O)c2cccs2)N2CCOCC2)cc1 (configuration not stated) | 26 | 59* | 92 | 3 | 0 | -26
Cc1cccc(-c2cccc3c4c([nH]c23)[C@@H]2C[C@H](N(C)C(=O)c3ccccc3F)[C@H]([C@H](C)O)CN2CC4)c1 | . | . | . | . | -1 | .
COC(=O)c1ccccc1NC(=S)NC(=O)COc1ccccc1Cl | -25 | 5 | 107 | . | -1 | 25
SMILES | SR-BI DiI-HDL act | AHR activator | Yeast superoxide | Lipid droplet | SMARCA2 act | SR-BI DiI inh
COc1ccc(N2C(=O)CC(Nc3cccc([N+](=O)[O-])c3)C2=O)cc1 (configuration not stated) | . | -4 | 109 | -33 | 3 | .
CCOc1ccc(-c2nnc(-c3ccncc3)o2)cc1 | . | 61* | 100 | . | 6 | -4
Cc1nc(N/N=C\c2ccc3c(c2)OCO3)sc1C | 1 | 75* | 104 | -12 | 4 | -1
O=C(NNC(=O)c1ccc2nonc2c1)Nc1ccc(Cl)cc1 | . | 77* | 117 | -3 | -1 | .
COc1ccc(-c2nc(NC(=O)c3nc4nccc(C)n4n3)sc2C)cc1 | -9 | 23 | 103 | 23 | -3 | 9
CCc1sc(C(=O)Nc2ccc(N3CCOCC3)cc2)cc1C | -75 | -4 | 118 | . | 7 | 75*
COc1ccc(C(=O)C(=O)N2CCN(C(=O)c3ccccc3C(F)(F)F)CC2)cc1OC | . | . | . | . | -3 | .
Oc1ccc(-c2nc(-c3ccc(F)cc3)c(-c3ccncc3)[nH]2)cc1 | -74 | 5 | 88 | . | -7 | 74*
COc1cc(O)oc1C=Nc1ccc(C(F)(F)F)cc1 | 3 | 54* | 104 | . | -3 | -3
CCOc1cc(C(=O)Nc2cccc(C(C)=O)c2)ccc1OCC(=O)N1CCCCC1 | -74 | 5 | 94 | 4 | -1 | 74*
Oc1ccc(Cl)cc1-c1cc(-c2ccco2)[nH]n1 | -38 | 47* | 89 | . | 0 | 38
CCn1c(SCC(=O)N(C)c2ccccc2)nc2c([nH]c3ccccc32)c1=O | -14 | 72* | 90 | 5 | -1 | 14
CCCCOc1ccc(C(=O)NCC(=O)N(C)CC(=O)Nc2ccc(N3CCOCC3)cc2)cc1 | -82 | 3 | 103 | . | -2 | 82*
COC(=O)[C@H](CC(C)C)N1Cc2nnn(Cc3ccccc3)c2-c2ccccc2S1(=O)=O | . | . | . | . | -4 | .
O/N=C/c1cc(Br)cc(Br)c1OCc1ccccc1 | -16 | 64* | 104 | -23 | 0 | 16
CC(=O)n1cc([C@@H]2C=C(C(=O)NCc3ccccc3)O[C@H](OCCCCO)C2)c2ccccc21 | -16 | 73* | 97 | -2 | 1 | 16
C[C@@H]1C=CCCO[C@]12C(=O)N(CC1CC1)c1ccccc12 | . | . | . | . | -1 | .
COc1ccc2c(CC(=O)Nc3nc(C)cs3)coc2c1 | -6 | 6 | 92 | -24 | 1 | 6
COc1cc(OC)cc(C(=O)N2CCN(C(=O)c3ccc(-c4ccccc4)cc3)CC2)c1 | -79 | 0 | 102 | 16 | -1 | 79*
C/C(C=NNC(=O)CSc1nnc(-c2ccc(Cl)cc2)n1-c1ccc(C)cc1)=C\c1ccccc1 | . | . | . | . | 1 | .
Nc1ccc(Nc2nc(-c3cc4ccccc4oc3=O)cs2)cc1 | -31 | -8 | 103 | 0 | 2 | 31
O=C(N/N=C/c1ccc[nH]1)c1c[nH]c2ccccc12 | -9 | . | . | -2 | 1 | 9
CCN1CCSc2ccc(C(=O)NCc3cc(Br)ccc3OC)cc21 | -56 | 15 | 97 | -1 | -2 | 56
CC(=NN1CCN(c2ccccn2)CC1)c1ccccc1O | . | . | . | . | -1 | .
